Data set [1] deals with MDA-MB-231. As to the kind of experiment: Antiinvasive activity in human MDA-MB-231 cells at 10 uM after 24 hrs by inverted microscopic analysis. The class given is functional. The conditions noted are these: MDA-MB-231, 24 h. In short, it runs like this:
(§1)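 MDA-MB-231 cells at 80% confluence, 50,000 per Matrigel-coated insert (8 µm PET membrane) in DMEM with 10 or 25 µM compound and 2% DMSO. The lower chamber held DMEM with 10% FBS as chemoattractant. After 24 h at 37 °C in 5% CO2, invaded cells were methanol-fixed, Diff-stained and counted by hand in ten fields at 40x. Values were normalised to the 2% DMSO vehicle; triplicate.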

Data set [2] deals with T1, Procathepsin L (Homo sapiens, UniProt P07711). The experiment in a line: Inhibition of human liver cathepsin L using Z-FR-AMC as substrate measured every 15 sec for 5 mins by fluorescence assay.
Target sequence in this assay (P07711 whole entry): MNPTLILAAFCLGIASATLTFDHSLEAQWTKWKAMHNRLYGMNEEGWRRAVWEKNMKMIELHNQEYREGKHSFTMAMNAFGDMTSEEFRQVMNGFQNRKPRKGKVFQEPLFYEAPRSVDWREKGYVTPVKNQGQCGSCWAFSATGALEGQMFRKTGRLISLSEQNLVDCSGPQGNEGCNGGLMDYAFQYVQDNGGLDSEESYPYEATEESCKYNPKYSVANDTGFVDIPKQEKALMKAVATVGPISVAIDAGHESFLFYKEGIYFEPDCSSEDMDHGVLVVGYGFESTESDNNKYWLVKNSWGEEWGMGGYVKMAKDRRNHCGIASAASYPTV
Another data set has as its system HUVEC. The experiment in a line: Cytotoxicity against HUVEC cells after 48 hrs by SRB assay. The class given is cell-based. Conditions: human. In short, it runs like this: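 SRB growth assay: HUVECs (pooled donors, passage ≤5) plated at 9,000 cells/well for 24 h, then exposed to ten-fold serial dilutions for 48 h. Cells were TCA-fixed and stained with 0.4% SRB, and absorbance read at 540 nm normalised to 630 nm.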
Background: Sulforhodamine B stains cellular protein and so reports cell mass.

Another data set deals with Cathepsin B (Homo sapiens, UniProt P07858). The experiment in a line: Inhibition of human liver cathepsin B using Z-RR-AMC as substrate after 5 mins by fluorescence assay. Put shortly:
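Human liver cathepsin B (1 nM) was pre-incubated 5 min at 37 °C with inhibitor (final 10 µM to 10 pM). Substrate was 60 µM Z-RR-AMC in 120 mM sodium potassium phosphate pH 6.0 with 1 mM EDTA, 3 mM DTT, 0.01% Brij 35 and 2% DMSO. AMC fluorescence (ex 355/em 460 nm) was read for 5 min at 37 °C.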

Data set [3] deals with MDA-MB-231. As to the kind of experiment: Antimigrative activity in human MDA-MB-231 cells at 25 uM after 24 hrs by inverted microscopic analysis. The format is functional. Conditions: MDA-MB-231, 24 h. Put shortly:
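Transwell migration of MDA-MB-231 cells, run as for invasion but on 8 µm pore inserts without Matrigel. Each insert held 50,000 cells in DMEM with 25 µM compound and 2% DMSO, with 10% FBS DMEM below. After 24 h at 37 °C, cells were fixed, stained and counted by microscope. Values were normalised to the DMSO vehicle; triplicate.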

In data set [4] the test system is MDA-MB-231. As to the kind of experiment: Antiinvasive activity in human MDA-MB-231 cells at 25 uM after 24 hrs by inverted microscopic analysis. The class given is functional. Conditions: for inhibition at 25 µM: MDA-MB-231, 24 h. In short, it runs like this:
as §1

A short description of data set [5]: Antitumor activity against C3H mouse derived mammary cancer cells implanted in CDF1 mouse assessed as time taken for tumors to reach 500 mm'3 at 20 mg/kg, ip administered 5 consecutive days starting either on day of tumor implantation or when tumors reached 200 mm'3 (reference value: 20.1 +/- 0.6 days). The format is functional, Cancer cell lines. In short, it runs like this: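 Female CDF1 mice, 10-14 weeks old, had minced C3H mammary carcinoma tissue (5-10 µl) implanted in the right rear foot. Dosing was 20 mg/kg i.p. at 0.02 ml/g, dissolved in Tween80 and diluted to 10% with saline, given daily for 5 days. Tumour volume was followed daily to find days to reach 500 mm3. Groups had 5-8 mice; mean ±1 S.E.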

A further data set concerns Mus musculus. As to the kind of experiment: Toxicity in C3H mouse derived mammary cancer cells implanted CDF1 mouse assessed as drug tolerability at 20 mg/kg, ip administered 5 consecutive days starting either on day of tumor implantation or when tumors reached 200 mm'3. The class given is organism-based, Cancer cell lines. Conditions: in vivo.
A short description of data set [6]: Antiinvasive activity in human PC3-ML cells at 10 uM after 24 hrs by microscopic analysis. The class given is functional. In short, it runs like this: (§2)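 PC-3ML cells, a metastatic PC-3 subline, were seeded in serum-free medium into Matrigel-coated invasion inserts, with 10% FBS medium in the bottom chamber. At 24 h, cells that reached the membrane underside were stained and counted by microscope. Mean and standard error come from 3-5 independent experiments.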

A short description of data set [7]: Antiinvasive activity in human PC3-ML cells at 25 uM after 24 hrs by microscopic analysis. The format is functional. In short, it runs like this: as §2
Data set [8] has as its target T1, Procathepsin L. As to the kind of experiment: Inhibition of human liver cathepsin L using Z-FR-AMC as substrate at 10000 nM measured every 15 sec for 5 mins by fluorescence assay. In short, it runs like this: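 Human liver cathepsin L (1 nM) was pre-incubated 5 min at 25 °C with 10 µM inhibitor or vehicle. Substrate was 50 µM Z-FR-AMC in 100 mM NaOAc pH 5.5 with 1 mM EDTA, 3 mM DTT, 0.01% Brij 35 and 2% DMSO.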
Target sequence in this assay (P07711 114-333 limits assumed): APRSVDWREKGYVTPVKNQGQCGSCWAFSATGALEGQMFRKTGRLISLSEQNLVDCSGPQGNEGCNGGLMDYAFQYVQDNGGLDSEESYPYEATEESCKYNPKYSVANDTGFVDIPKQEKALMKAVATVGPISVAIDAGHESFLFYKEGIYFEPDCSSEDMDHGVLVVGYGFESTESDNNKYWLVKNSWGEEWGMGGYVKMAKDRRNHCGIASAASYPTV

Data set [9] in a line: Antiinvasive activity in human PC3-ML cells at 5 uM after 24 hrs by microscopic analysis. The class given is functional. Put shortly: as §2
A short description of data set [10]: Antiinvasive activity in human PC3-ML cells at 1 uM after 24 hrs by microscopic analysis. The format is functional. In short, it runs like this: as §2

Activity calls are given as the source filed them. The calls are words filed in the database; no cut-off is given here.

By inhibition is commonly meant the relative decrease from the control value, in per cent. A word on the IC50: it is the midpoint of a concentration-inhibition curve. The GI50 is the concentration that inhibits growth by half. A high value points to less potent growth inhibition.

As for `NC(=S)N/N=C(\c1cc(Br)cc(C(=O)c2ccccc2F)c1)c1ccccc1F`, in the data set with MDA-MB-231 [1], at 10 µM the inhibition was 70%. For the same molecule, the IC50 against Procathepsin L [2] is 0.00812 µM; against Cathepsin B, over 10 µM. The molecule also returned a GI50 with HUVEC of over 85.9 µM. In addition, the inhibition at 25 µM with MDA-MB-231 [3] is over 50%. Besides, in the data set with MDA-MB-231 [4], the inhibition result is “Active”.
For the molecule `NC(=S)N/N=C(\c1ccccc1)c1cccc(C(=O)c2ccccc2)c1`, in data set [5], the Time came to 22.1 days. For the same molecule, in the data set on Mus musculus, the Activity entry is on record as “Non-toxic”. This molecule also came in with an inhibition at 10 µM in data set [6] of 37%. Further, the IC50 against Procathepsin L [2] is 0.00985 µM; against Cathepsin B, over 10 µM. Moreover, the GI50 in the data set with HUVEC turned out to be 53.3 µM. In addition, the inhibition at 25 µM in data set [7] was 53%; in the data set with MDA-MB-231 [3] it was 80%; with MDA-MB-231 [4], 30%.
`COc1cccc2c1C(=O)c1c(O)c3c(c(O)c1C2=O)C[C@@](O)(C(=O)CO)C[C@@H]3O[C@H]1C[C@H](N)[C@H](O)[C@H](C)O1` [DOXORUBICIN] registered a 50% growth inhibitory concentration (GI50) with HUVEC of 0.0268 µM. That is a double-digit nanomolar value.
With `NC(=S)N/N=C(\c1ccc(Br)cc1)c1cccc(C(=O)c2ccc(Br)cc2)c1`, the IC50 against Procathepsin L [2] was 1.52 µM; on Cathepsin B, over 10 µM.
The corresponding values for `NC(=S)N/N=C(\c1ccccc1)c1cccc(C(O)c2ccccc2)c1` (stereo not given) are 0.0238 µM and over 10 µM.
As to `CC(C)C[C@H](NC(=O)[C@@H]1O[C@H]1C(=O)O)C(=O)NCCCCN=C(N)N`, the inhibition at 10 µM with MDA-MB-231 [1] was 60%.
For the molecule `NC(=S)N/N=C(\c1ccc(Br)cc1)c1cccc(/C(=N/NC(N)=S)c2ccc(Br)cc2)c1`, the half-maximal inhibitory concentration (IC50) against Procathepsin L [2] and against Cathepsin B was over 10 µM throughout.
`NC(=S)N/N=C(\c1cccc(Br)c1)c1cc(O)cc(C(=O)c2cccc(Br)c2)c1` gave an inhibition on Procathepsin L [8] of 56.9%. In addition, the 50% inhibitory concentration (IC50) against Procathepsin L [2] is 10 µM; against Cathepsin B, over 10 µM.
In the case of `CC(=O)O[C@H]1C(=O)[C@@]2(C)[C@H]([C@H](OC(=O)c3ccccc3)[C@]3(O)C[C@H](OC(=O)[C@H](O)[C@@H](NC(=O)c4ccccc4)c4ccccc4)C(C)=C1C3(C)C)[C@]1(OC(C)=O)CO[C@@H]1C[C@@H]2O` [PACLITAXEL], halving of growth in the data set with HUVEC (GI50) required 0.00148 µM. That is a single-digit nanomolar value.
In the case of `NC(=S)N/N=C(\c1ccc(O)cc1)c1cccc(C(=O)c2ccc(O)cc2)c1`, the IC50 is 0.34 µM against Procathepsin L [2] and over 10 µM against Cathepsin B.
In the same order, the values of `CC(C)Oc1ccc(C(=O)c2cccc(/C(=N/NC(N)=S)c3ccc(OC(C)C)cc3)c2)cc1` are over 10 µM and over 10 µM.
In the case of `NC(=S)N/N=C(\c1ccccc1)c1cc(C(=O)c2ccccc2)cc(C(=O)c2ccccc2)c1`, the IC50 on Procathepsin L [2] was 0.056 µM; against Cathepsin B, over 10 µM.
The corresponding values for `NC(=S)N/N=C(\c1cccc(Br)c1)c1cc(Br)cc(C(=O)c2cccc(Br)c2)c1` are 10.3 µM and over 10 µM.
In the same order, the values of `COc1ccc(C(=O)c2cccc(/C(=N/NC(N)=S)c3ccc(OC)cc3)c2)cc1` are 5.12 µM and over 10 µM.
Consider `NC(=S)N/N=C(\c1ccc(F)cc1)c1cccc(C(=O)c2ccc(F)cc2)c1`, for which, in data set [9], the inhibition at 5 µM was 92%. The molecule also displayed an inhibition at 10 µM in the data set on MDA-MB-231 [1] of 15%. For the same molecule, the IC50 against Procathepsin L [2] was 0.0144 µM; against Cathepsin B it was over 10 µM. For the same molecule, in the data set on HUVEC, the GI50 was over 126 µM. The molecule also registered an inhibition at 1 µM in data set [10] of 59%. Further, the inhibition at 25 µM in the data set on MDA-MB-231 [3] was over 50%; in the data set on MDA-MB-231 [4], 60%.
As to `Cc1cccc(C(=O)c2cccc(/C(=N/NC(N)=S)c3cccc(C)c3)c2)c1`, the half-inhibitory concentration (IC50) was 0.654 µM against Procathepsin L [2] and over 10 µM at Cathepsin B.
In the case of `NC(=S)N/N=C(\c1cccc(O)c1)c1cc(Br)cc(C(=O)c2cccc(O)c2)c1`, the IC50 is 0.0716 µM against Procathepsin L [2] and over 10 µM against Cathepsin B. The same molecule had a GI50 in the data set on HUVEC of 13.3 µM.

These data come from ChEMBL document CHEMBL3627648, “Synthesis and biochemical evaluation of benzoylbenzophenone thiosemicarbazone analogues as potent and selective inhibitors of cathepsin L” (Bioorg Med Chem, 2015).
